From the RNAGym collection of RNA variant scans (doi:10.1126/science.aae0568) come the findings set out here.

Fewer inactive variants are shown than the library holds. Some results are limits rather than exact numbers.

Sequences and labels used below:
B1: tRNA (parent)
chain: GUUCCGUUGGCGUAAUGGUAACGCGUCUCCCUCCUAAGGAGAAGACUGCGGGUUCGAGUCCCGUACGGAACG

The variants in this data set derive from B1. Nature of the data set: yeast fitness relative to wild type (ratio to wild type); higher = fitter; tRNA-Arg(CCU), competitive growth, 37 C, YPD. Summed up: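 Amplicons of the tRNA-Arg(CCU) gene were sequenced, 100-nucleotide paired-end, from the start population and from each end population of a pooled yeast competition. The competition, in six parallel replicates, lasted 24 hours in YPD at 37°C. Fitness relative to wild type was calculated from changes in genotype frequencies. Genotypes had to have ≥ 100 starting reads, and estimates < 0.5 were set to 0.5.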
C4A C22U A40G A43U C46G C49G C62U: the yeast fitness was determined as 0.527. The value for C4A C11G C31U G38C G52A C66G was 0.649; that for A14C G68C was 0.687; that for C5G U8C G41A was no more than 0.5. The result for G6A C11A A43G G58A A65C C66U reads no more than 0.5. The result for U3C A14U A15C C31G A43U reads no more than 0.5. For the variant C11U G63A, the yeast fitness was 0.903.

As for A15U C60G G67A, the yeast fitness was no more than 0.5.

In the case of C11G C33U A36G C55U, the yeast fitness is no more than 0.5.

Take U2A C5U A20U G38A: the yeast fitness worked out at 0.56.

C11U C27A U54G: the yeast fitness was no more than 0.5. C11U U59A: the yeast fitness was 0.757. Consider C4U G10A A43U C55G G56A, for which the yeast fitness was no more than 0.5. The result for C5U G18A C30A G58A reads no more than 0.5.

For A14G C31G A37G, the yeast fitness is no more than 0.5. The result for C5U C24U reads 0.99. Consider C29U C30A U59G A69C, for which the yeast fitness was no more than 0.5.

Consider C27G G44C, for which the yeast fitness was found to be 0.569. The result for A42U C62A U64G C66G reads no more than 0.5; that for G23A C46U A65C, 0.54; that for C5U U16A C24U C66G, no more than 0.5. The value for G12A G44C G50A was 0.608; that for U8C C22U U32C C46G U53G G68C was no more than 0.5. As for G12A C30G C46G, the yeast fitness was no more than 0.5. Take U8C G25C C31U A69C: the yeast fitness was no more than 0.5.

Take U8A C29A A43G A57U: the yeast fitness was no more than 0.5.

As to C4G C61A C62U A65U A69C, the yeast fitness is no more than 0.5.

As for A15G G17C C33A G56C A65C G68A, the yeast fitness is no more than 0.5. The result for G10A U19A A42G reads no more than 0.5; that for G9A C34G G38C, no more than 0.5. The result for G12C C30A G48A C55G reads 0.607; that for U28A U32C A43C A57C, no more than 0.5; that for A15C C55A, 0.562. On to U47C C61G A65C, for which the yeast fitness was no more than 0.5. Regarding A36C G39A A57U, the yeast fitness was no more than 0.5. The result for C30G G41C G68A reads no more than 0.5; that for U35A A42U A43U, no more than 0.5; that for G25C U26G C60U C62G U64A A69U, no more than 0.5. As to U3A A57U A65C A69C, the yeast fitness came out at 0.593. The value for G41A C49A C62U G68C was no more than 0.5; that for U3A U32A G39A C49G C55U was no more than 0.5. The value for C11U C31U U64A A70G was no more than 0.5; that for G25A A42U A57G was no more than 0.5; that for C31G C33U A40C was 0.6.

Consider U7C A14G A20C A57G, for which the yeast fitness was no more than 0.5.

On to U8C G10A G67C, for which the yeast fitness came out at 0.592. The value for C29U U35A A70C was no more than 0.5; that for U26G G48A A57U was 0.598; that for C11G C30U A37C A70U was no more than 0.5.

C29A A37C: the yeast fitness was 0.597.

As to U3C G12A C46U G52C, the yeast fitness was no more than 0.5. The value for C5G C66A was 0.703; that for C4U U26G C62G was no more than 0.5.

In the case of G10A U13G C22G C46G, the yeast fitness was no more than 0.5.

Take G6C U7A U64G: the yeast fitness was no more than 0.5. The result for C4U C27A C31U A43U reads 0.57; that for C5A A14U C27U C49G A57G, no more than 0.5. The result for C4G C30G reads 0.713. In the case of A20C A70G, the yeast fitness stood at 0.925. As for C11A C29U A57C, the yeast fitness was 0.732. The result for G10A U16C reads 0.777; that for A45C G56C, 0.64. In the case of C11U A14C C30G A40G C49A G68A, the yeast fitness was found to be 0.537. The value for G50A G51A was 0.645; that for U8A A14G C31U G58A C61G C66U was no more than 0.5. The result for C4U U35C reads 0.715.

As to U3C A42C A69C, the yeast fitness came to 0.978. For C24G C33A A70C, the yeast fitness is no more than 0.5.

On to G23C C31G C60A A70U, for which the yeast fitness turned out to be 0.554.

A20C A45U C55U: the yeast fitness was no more than 0.5.

Turning to C24G U35G G48C C66U, the yeast fitness was no more than 0.5. Take G6A A36C A37G G52A: the yeast fitness is no more than 0.5. The result for A20U G23A G63A A70U reads no more than 0.5. The result for G56A A69C A70U reads 0.825.

C29A G38A U54C A69U: the yeast fitness is no more than 0.5. The result for U3C G48A G67C reads 0.653; that for C5U G18C A40G A43C U54A, 0.72; that for C27G G44C U47C, no more than 0.5. The result for U2G A20C G48C reads no more than 0.5; that for A36U A65U, 0.597. The result for U26G C66U reads 0.862. Turning to A15U C30U A37G, the yeast fitness was no more than 0.5. As for U3G U8C C62U, the yeast fitness was determined as 0.525. Consider C29G C33U A37G A40C, for which the yeast fitness was no more than 0.5. For A36G C46G, the yeast fitness is 1.08. The result for U3A C30G C33U C55U reads no more than 0.5. As to C22G C34A A42G C66A, the yeast fitness is no more than 0.5. The result for C31U C34U G38A G44C reads no more than 0.5; that for G10A A45G C55A, no more than 0.5; that for C11A C27U C31U C34G A40G, no more than 0.5. A15G C30U C55U: the yeast fitness is no more than 0.5. With C11A U53A, the yeast fitness was 0.59.

For the variant G6C C24U G38C A40G, the yeast fitness is no more than 0.5. Take C4U U16G C66G: the yeast fitness was no more than 0.5. Take U32C G38A: the yeast fitness is 0.962.

With C4A G10C A57U, the yeast fitness is no more than 0.5. As to U8C C24U A42U G52C, the yeast fitness is no more than 0.5.

As to A36G A45C C61U, the yeast fitness was 0.76.

Turning to A15G U26A A45G C60U C62A, the yeast fitness is 0.562. On to C30U C55U G67U, for which the yeast fitness is no more than 0.5. As for U32C C61G A69C, the yeast fitness was no more than 0.5. The result for G9U C31U A36C U53C reads no more than 0.5. Regarding C4U G6A U13C U28C, the yeast fitness was determined as 0.616.

Consider C4U A15G C22U G44C, for which the yeast fitness was no more than 0.5. The value for C5U C31A U32C A37C G50C A69C was 0.731; that for C27U A57U G58C was 0.667. U28C A42U A43G: the yeast fitness turned out to be 0.597. As to C5G A14G A15G C30U A45G U64A, the yeast fitness is no more than 0.5. The result for C24U C30A A37G reads 0.593. The value for C31G A45G G56U was 0.561. As for A15C G25C C29U U35C A43U G67C, the yeast fitness was no more than 0.5. The value for A21U G38C A43U G50A A65C was no more than 0.5; that for U3C C5G G17C C29U was no more than 0.5.

With C5A G17A A21C C33G A43U, the yeast fitness was no more than 0.5. The value for C4G A20U G56C was no more than 0.5; that for G18C C24G U35C G50C C55G G67C was no more than 0.5. On to C5G A21C C61A, for which the yeast fitness is no more than 0.5. For C24U A45C U47A G63A, the yeast fitness is no more than 0.5.

As for G38A U54A, the yeast fitness came out at 0.628.

Turning to A45G G51A U59C, the yeast fitness is no more than 0.5. The result for G25A G58C A65G reads 1.04. Regarding C5G A43G A70G, the yeast fitness amounted to 0.537. The result for C27G U32A U54G reads no more than 0.5. For C30G A43U G48C C55A C66U, the yeast fitness is no more than 0.5. The result for A36U A40U A57U G63A reads no more than 0.5; that for C5A A69U, 0.917; that for G12C U19A C27G A65C, 0.557. In the case of C11U A37G, the yeast fitness is 0.896.

U2A C34A U47G C49G C60G: the yeast fitness was no more than 0.5. The result for A45U A69C reads 1.04.

In the case of A15C G17A U54C C55G, the yeast fitness was no more than 0.5. For the variant C5U A37G, the yeast fitness amounted to 0.795. In the case of C27G A45C C49U G52A U59C, the yeast fitness is 0.6. Regarding U3C G56A U59C, the yeast fitness is 0.768.

In the case of C4A G23A U28A G48A A70C, the yeast fitness was no more than 0.5.

Consider C30U U32A A36U A37U C62U, for which the yeast fitness was no more than 0.5. As to U8C C55G, the yeast fitness came out at 0.671. The value for G18A G23C C30G A36U was no more than 0.5.

As for C4U C33A G48C, the yeast fitness was no more than 0.5. The result for G9A U16A A42C U53C C62A reads no more than 0.5; that for U8A C30G G56C A57G G68A A69C, no more than 0.5; that for U35C A37G C60U, no more than 0.5. Take U32A G58C A69U: the yeast fitness is 0.56. The value for G23A C31G G52A was no more than 0.5. The value for C5G A43U was 0.719; that for C5U U13A C61U was 0.624. The value for C4G A15G C22G G23A C49A was no more than 0.5. For the variant A37G U53C G67A, the yeast fitness is no more than 0.5. The result for U2G C30U U59C reads no more than 0.5; that for A20U A21C G67A, no more than 0.5; that for A15U C33G C66U, no more than 0.5. For C22G C27U U35C G39C A42C G48A, the yeast fitness is no more than 0.5. The value for U7A C22A C31G U32G A42G G52A was no more than 0.5; that for U13C G51C G67A was no more than 0.5. Take U35G A40G U54G: the yeast fitness was no more than 0.5. For the variant C5U U35G A45U A57C, the yeast fitness is no more than 0.5. With C31U A45C C61G A65C, the yeast fitness was no more than 0.5.

Regarding U2G C11G A20U C24G G51A C60G G68C, the yeast fitness is no more than 0.5. Turning to C5U A37U A42U G67A, the yeast fitness was no more than 0.5. Turning to G38C A40C G51C C62U A69U, the yeast fitness is no more than 0.5. On to A20C C46A, for which the yeast fitness came to 1.04. The value for C24A G68C was 0.643; that for C4A G6A G67U was no more than 0.5; that for A42G G63A was 0.684. The result for U26A G38C G58C U64A reads no more than 0.5. The result for C4U C11U U26G U28C A37G G41A C49G reads no more than 0.5; that for G6C U13C G50A, no more than 0.5.
